Activity calls are given as the source filed them. No cut-off for these calls is given here.

The values below come from ChEMBL document CHEMBL1136843, “N-Benzyl-1-heteroaryl-3-(trifluoromethyl)-1H-pyrazole-5-carboxamides as inhibitors of co-activator associated arginine methyltransferase 1 (CARM1)” (Bioorg Med Chem Lett, 2009).

Test [1] concerns the target T1, Histone-arginine methyltransferase CARM1 (Mus musculus, UniProt Q9WVG6).
T1 sequence (Q9WVG6 whole entry): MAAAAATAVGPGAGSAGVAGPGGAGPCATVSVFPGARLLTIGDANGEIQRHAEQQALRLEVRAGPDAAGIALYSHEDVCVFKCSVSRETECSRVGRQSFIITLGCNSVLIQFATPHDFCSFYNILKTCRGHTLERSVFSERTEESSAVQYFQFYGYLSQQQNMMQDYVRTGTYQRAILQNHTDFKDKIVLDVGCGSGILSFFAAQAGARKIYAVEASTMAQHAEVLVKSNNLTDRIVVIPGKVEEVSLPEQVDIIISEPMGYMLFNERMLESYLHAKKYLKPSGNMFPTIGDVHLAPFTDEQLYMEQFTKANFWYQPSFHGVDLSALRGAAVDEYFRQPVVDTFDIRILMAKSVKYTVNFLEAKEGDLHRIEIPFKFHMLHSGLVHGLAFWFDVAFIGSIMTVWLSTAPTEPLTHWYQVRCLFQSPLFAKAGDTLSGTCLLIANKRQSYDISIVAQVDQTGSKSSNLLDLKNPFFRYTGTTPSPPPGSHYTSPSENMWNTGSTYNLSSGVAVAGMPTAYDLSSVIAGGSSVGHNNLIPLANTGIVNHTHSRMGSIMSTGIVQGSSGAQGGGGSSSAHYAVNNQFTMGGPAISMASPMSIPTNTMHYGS
In words: Inhibition of mouse recombinant his-tagged CARM1 expressed in Sf9 cells by histone methyltransferase assay. In short, it runs like this: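 Recombinant CARM1 diluted in Tris–HCl pH 9 and pre-incubated with compound for 10 min at rt. Histone H3 substrate plus SAM containing 20% [3H]SAM then added and incubated 15 min at 30 °C. Reaction quenched with SAH, spotted onto P30 filtermat with wax scintillant, and incorporated radioactivity counted.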

The test system of test [2] is DU-145. In words: Cytotoxicity against human DU145 cells by MTT assay. It counts as functional, cell-based. In short, it runs like this:
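DU145 prostate carcinoma cell growth measured by MTT proliferation assay; HDAC inhibitor MS-275 as positive control.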

The target in test [3] is T2, Estrogen receptor (Homo sapiens, UniProt P03372).
T2 sequence (P03372 whole entry): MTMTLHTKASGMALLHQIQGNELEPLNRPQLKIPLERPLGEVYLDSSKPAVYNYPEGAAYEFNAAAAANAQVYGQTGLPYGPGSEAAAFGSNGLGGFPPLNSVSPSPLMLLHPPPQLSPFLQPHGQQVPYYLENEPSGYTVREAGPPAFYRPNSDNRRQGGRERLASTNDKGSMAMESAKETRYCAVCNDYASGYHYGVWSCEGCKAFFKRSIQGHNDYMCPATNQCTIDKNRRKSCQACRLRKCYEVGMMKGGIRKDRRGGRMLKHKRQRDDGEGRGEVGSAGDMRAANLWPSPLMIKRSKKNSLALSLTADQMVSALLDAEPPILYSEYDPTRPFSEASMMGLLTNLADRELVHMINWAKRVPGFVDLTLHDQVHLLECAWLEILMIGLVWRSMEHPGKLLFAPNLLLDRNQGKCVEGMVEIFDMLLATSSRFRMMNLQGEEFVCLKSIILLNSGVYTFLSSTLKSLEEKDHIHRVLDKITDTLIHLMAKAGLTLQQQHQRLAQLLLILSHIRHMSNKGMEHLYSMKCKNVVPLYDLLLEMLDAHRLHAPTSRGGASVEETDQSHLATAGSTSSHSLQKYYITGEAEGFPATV
In words: Antiestrogenic activity in human T47D cells expressing estrogen receptor assessed as estrogen-dependent transcription by luciferase reporter gene assay. The format is cell-based.

The subject of test [4] is T47D. In words: Growth inhibition of human estrogen-dependent T47D cells after 72 hrs. The format is functional, cell-based. In short, it runs like this:
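T47D breast ductal carcinoma cells stimulated with estradiol and counted after 72 h; tamoxifen as positive control.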

For test [5], the target named is T3, Androgen receptor (Homo sapiens, UniProt P10275).
T3 sequence (P10275 whole entry): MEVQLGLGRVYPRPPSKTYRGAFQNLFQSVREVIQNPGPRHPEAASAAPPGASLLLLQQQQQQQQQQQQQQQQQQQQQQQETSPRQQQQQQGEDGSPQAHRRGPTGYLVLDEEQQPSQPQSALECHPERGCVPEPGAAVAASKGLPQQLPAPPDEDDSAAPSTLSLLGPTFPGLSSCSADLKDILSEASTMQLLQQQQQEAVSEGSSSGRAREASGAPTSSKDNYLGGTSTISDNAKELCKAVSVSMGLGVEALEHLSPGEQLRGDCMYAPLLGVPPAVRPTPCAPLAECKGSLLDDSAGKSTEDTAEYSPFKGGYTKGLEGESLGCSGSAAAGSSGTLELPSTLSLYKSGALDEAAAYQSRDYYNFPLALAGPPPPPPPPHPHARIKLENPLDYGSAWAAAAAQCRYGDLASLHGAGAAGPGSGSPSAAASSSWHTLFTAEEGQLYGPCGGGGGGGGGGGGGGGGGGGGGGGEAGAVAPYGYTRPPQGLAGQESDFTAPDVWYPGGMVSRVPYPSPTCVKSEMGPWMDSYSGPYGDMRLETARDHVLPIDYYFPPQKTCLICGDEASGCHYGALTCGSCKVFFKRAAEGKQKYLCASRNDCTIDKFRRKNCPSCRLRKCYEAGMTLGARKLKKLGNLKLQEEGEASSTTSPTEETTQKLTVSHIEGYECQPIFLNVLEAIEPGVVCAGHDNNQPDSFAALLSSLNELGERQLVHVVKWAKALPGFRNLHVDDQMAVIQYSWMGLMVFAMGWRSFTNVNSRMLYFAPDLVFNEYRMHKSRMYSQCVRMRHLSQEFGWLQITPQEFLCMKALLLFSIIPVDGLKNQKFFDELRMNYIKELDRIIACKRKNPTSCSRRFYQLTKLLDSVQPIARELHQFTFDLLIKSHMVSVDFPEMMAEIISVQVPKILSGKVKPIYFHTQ
In words: Antiandrogenic activity in human MDA-MB-453 cells expressing androgen receptor assessed as inhibition of DHT-induced androgen-dependent transcription by luciferase reporter gene assay. It counts as cell-based. On the technique in general: In a reporter assay the amount or activity of a reporter protein is the signal.

The target in test [6] is Protein arginine N-methyltransferase 1 (Homo sapiens, UniProt Q99873). In words: Inhibition of PRMT1.
Test [7] has as its target T4, Histone-lysine N-methyltransferase SETD7 (Homo sapiens, UniProt Q8WTS6).
T4 sequence (Q8WTS6 whole entry): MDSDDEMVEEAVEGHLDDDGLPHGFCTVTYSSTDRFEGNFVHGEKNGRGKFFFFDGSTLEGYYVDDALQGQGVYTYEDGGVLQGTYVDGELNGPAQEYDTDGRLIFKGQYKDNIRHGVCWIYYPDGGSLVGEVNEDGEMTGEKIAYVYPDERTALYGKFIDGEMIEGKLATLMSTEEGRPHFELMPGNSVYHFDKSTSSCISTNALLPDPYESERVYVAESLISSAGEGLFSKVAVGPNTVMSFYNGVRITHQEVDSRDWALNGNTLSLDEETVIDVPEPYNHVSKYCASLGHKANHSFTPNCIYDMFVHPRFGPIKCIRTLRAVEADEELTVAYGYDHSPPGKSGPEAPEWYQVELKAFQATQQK
In words: Inhibition of Set7/9 lysine methyltransferase.

For test [8], the target named is T5, Histone-arginine methyltransferase CARM1 (Mus musculus) (UniProt Q9WVG6).
T5 sequence (whole entry): T1 sequence (Q9WVG6 whole entry)
In words: Inhibition of mouse recombinant CARM1 assessed as inhibition of histone H3 methylation at 5 uM after 48 hrs by cell based assay. The essentials:
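Cell-based readout of histone H3 arginine 26 methylation, a CARM1 target site, in two different cell lines treated with compound up to […] for 48 h.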

Chain of Protein arginine N-methyltransferase 1 (Q99873 whole entry): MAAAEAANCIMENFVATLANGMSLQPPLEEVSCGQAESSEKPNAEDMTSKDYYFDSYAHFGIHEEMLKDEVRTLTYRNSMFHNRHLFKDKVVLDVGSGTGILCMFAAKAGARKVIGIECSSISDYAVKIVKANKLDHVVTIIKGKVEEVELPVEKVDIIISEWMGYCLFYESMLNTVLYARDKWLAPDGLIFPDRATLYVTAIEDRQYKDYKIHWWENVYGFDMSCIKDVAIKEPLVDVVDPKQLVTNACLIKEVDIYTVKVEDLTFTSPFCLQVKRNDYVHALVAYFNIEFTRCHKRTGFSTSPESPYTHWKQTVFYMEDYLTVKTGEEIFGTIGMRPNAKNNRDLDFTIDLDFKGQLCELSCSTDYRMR

In the case of `C[C@H](N)C(=O)NCc1ccc(-n2nc(C(F)(F)F)cc2C(=O)NCc2ccccc2F)s1`, in test [1], the IC50 (usually the concentration at which inhibition is half-maximal) was 2310 nM. Take `C[C@H](N)C(=O)NCc1ccc(-n2nc(C(F)(F)F)cc2C(=O)NCc2ccccn2)s1`: the IC50 in test [1] was 3350 nM.

As for `COc1ccccc1CNC(=O)c1cc(C(F)(F)F)nn1-c1nc(CNC(=O)[C@H](C)N)cs1`, the IC50 in test [1] worked out at 2200 nM. `Nc1ccccc1NC(=O)c1ccc(CNC(=O)OCc2cccnc2)cc1` [ENTINOSTAT]: in test [2], the IC50 stood at 2000 nM. For the compound `CC(C)Oc1ccccc1CNC(=O)c1cc(C(F)(F)F)nn1-c1ccc(CNC(=O)[C@H](C)N)s1`, the IC50 in test [1] turned out to be 2920 nM. As to `COc1ccccc1CNC(=O)c1cc(C(F)(F)F)nn1-c1cccc(CNC(=O)[C@H](C)N)c1`, the IC50 in test [1] was 60 nM; in test [3], greater than 10000 nM; in test [4] it was greater than 10000 nM; in test [5], greater than 10000 nM; in test [2], 18000 nM. Regarding `COc1ccccc1CNC(=O)c1cc(C(F)(F)F)nn1-c1cccc(CNC(=O)[C@H](C)N)n1`, the IC50 in test [1] turned out to be 3050 nM. Same read-out and setting: the same measure for `C[C@H](N)C(=O)NCc1cc(-n2nc(C(F)(F)F)cc2C(=O)NCc2ccccc2)cs1`: 220 nM; for `C[C@H](N)C(=O)NCc1ccc(-n2nc(C(F)(F)F)cc2C(=O)NCc2ccccc2)s1`: 230 nM; for `COc1ccccc1CNC(=O)c1cc(C(F)(F)F)nn1-c1cc(CNC(=O)[C@H](C)N)ccn1`: 4200 nM. Turning to `COC(=O)c1ccccc1CNC(=O)c1cc(C(F)(F)F)nn1-c1csc(CNC(=O)[C@H](C)N)c1`, the IC50 in test [1] was 770 nM.

In test [4], `CC/C(=C(\c1ccccc1)c1ccc(OCCN(C)C)cc1)c1ccccc1` [TAMOXIFEN] yielded an IC50 of 1000 nM. In the case of `COc1ccccc1CNC(=O)c1cc(C(F)(F)F)nn1-c1cccc2c1CN(CNC(=O)[C@H](C)N)C2`, the IC50 in test [1] was greater than 10000 nM. Still for that read-out and setting: the same measure for `COc1ccccc1CNC(=O)c1cc(C(F)(F)F)nn1-c1cccc2cc(CNC(=O)[C@H](C)N)oc12`: greater than 10000 nM; for `C[C@H](N)C(=O)NCc1ccc(-n2nc(C(F)(F)F)cc2C(=O)NCc2ccccc2C(F)(F)F)s1`: 4480 nM; for `C[C@H](N)C(=O)NCc1cc(-n2nc(C(F)(F)F)cc2C(=O)NCc2ccccc2F)cs1`: 790 nM.

With `COc1cccc(CNC(=O)c2cc(C(F)(F)F)nn2-c2csc(CNC(=O)[C@H](C)N)c2)c1`, in test [1], the IC50 was determined as 370 nM.

For `Cc1ccccc1CNC(=O)c1cc(C(F)(F)F)nn1-c1csc(CNC(=O)[C@H](C)N)c1`, in test [1], the IC50 was determined as 260 nM. The same measure, in the same setting: as for `COc1ccccc1CNC(=O)c1cc(C(F)(F)F)nn1-c1ccc(CNC(=O)[C@H](C)N)s1`, the figure is 300 nM. For the compound `COc1ccccc1CNC(=O)c1cc(C(F)(F)F)nn1-c1csc(CNC(=O)[C@H](C)N)c1`, the IC50 in test [1] is 60 nM; in test [6] it was greater than 100000 nM; in test [7], greater than 100000 nM; in test [3], greater than 10000 nM; in test [4], greater than 10000 nM; in test [5], greater than 10000 nM. This compound came in with an IC50 in test [2] of 18000 nM. Besides, in test [8], the outcome was inactive.
